# Vif imaging = HIV Vif inhibition; HEK293T cells, Vif self-association by quenched fluorescence, imaging, 24 h; inhibition, % at 7.49 µM; 340,000 compounds, 0.35% hits; in the data active = inhibition above about 50%, passing the limit was not always enough
# PGC1a acetyl inh = PGC1a acetylation modulation, inhibitor mode; inhibition, % at 15.6 µM; AID 651687; 350,000 compounds, 0.17% hits; U2OS PGC1a acetylation, AlphaScreen anti-acetyl-lysine; with virally co-expressed GCN5 acetyltransferase;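 active = every replicate shows inhibition of at least 40%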;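 note: 0% = neutral control wells and 100% = positive control wells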
# FGF22 binding = shifts melting point of recombinant human FGF22; Q9HCT0; recombinant FGF22 thermal shift, SYPRO orange fluorescence; percent of sucrose octasulfate shift, DMSO zero; activity (Tm shift, normalised), % at 9.99 µM; 340,000 compounds, 1.5% hits; AID 651658;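 active = mean Tm shift, scaled 0 neutral to 100 positive control, at about 1.3% or above, every replicate too, limit read from the data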
# Target sequence (Q9HCT0 whole entry, looked up): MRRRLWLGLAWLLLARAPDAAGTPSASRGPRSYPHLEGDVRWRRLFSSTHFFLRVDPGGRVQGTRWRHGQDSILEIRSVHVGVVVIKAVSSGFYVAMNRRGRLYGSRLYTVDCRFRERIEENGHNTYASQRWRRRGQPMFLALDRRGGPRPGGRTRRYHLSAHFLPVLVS
# Ecoli rRNA inh = selective bacterial rRNA inhibition in E. coli | 350,000 compounds, 1.6% hits | GFP signal change (wild-type ribosome), % (concentration not given with the values) | E. coli WT GFP vs humanized-ribosome RFP mutants, fluorescence, 24 h; hits give low values; DMSO median 0, no signal -100;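 active = significant combined selectivity score with lowered wild-type GFP, culture density cut under 30%, mutant RFP and density less affected; inactive = any of these conditions unmet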
# PglD inh = blocks C. jejuni PglD acetyltransferase activity; AID 602405; purified PglD enzyme, DTNB colorimetric CoA detection; 360,000 compounds, 0.098% hits; inhibition, % at 12.5 µM; in the data active = inhibition above about 16%, passing the limit was not always enough
# Cneo AK release = causes C. neoformans cell lysis; AID 651654; lysis activity, % at 15 µM; adenylate kinase release luminescence, 4 h; normalised: neutral wells 0, clomiphene wells 100; 360,000 compounds, 0.2% hits;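 active = mean lysis activity across replicates of at least 80%, whatever share of replicates individually reach that level; inactive = mean lysis activity below 80%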
#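 Signal: Adenylate kinase release luminescence | Assay system: Log-phase Cryptococcus neoformans yeast cells | Input: Cells at 5 × 10^6 per mL | Buffer or medium: Fresh YPD growth medium | Compound: Single dose | Schedule: Static 4 h at 37 °C with compound, 1 h detection | Controls: Clomiphene | Read-out: Luminescence rise reflecting yeast cell lysis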
# An asterisk follows results filed as active; . = not tested or not shown. Shown are actives, neighbours in structure and some others; about 2.9% of the full set was active somewhere.
SMILES,Vif imaging,PGC1a acetyl inh,FGF22 binding,Ecoli rRNA inh,PglD inh,Cneo AK release
Cc1cc2c3c([nH]c2cc1S(=O)(=O)N1CCC2(CC1)OCCO2)CC(C)(C)CC3=O,-1,-25,0,-8,-4,-1
Cn1c(SCc2ccccc2)nc(C(F)(F)F)cc1=O,0,.,0,-23*,.,.
C[C@@H]1CN([C@@H](C)CO)S(=O)(=O)c2ccc(C#C[C@@H](C)O)cc2O[C@H]1CN(C)Cc1ccncc1,.,-23,0,-11,0,-1
CS(=O)(=O)N1CC2(C1)[C@H](c1ccccc1)[C@@H](CO)N2C(=O)C1CCC1,.,10,0,0,.,.
Cc1ccc(SCc2noc(C(=O)NCC3CCCO3)c2C(=O)O)cc1C (configuration not stated),-1,7,0,-24*,-3,4
CC1CCN(CC(=O)c2cccs2)CC1,2,6,44*,9,.,.
Cc1nc(Sc2ccccc2)c(C#N)c(C)c1[N+](=O)[O-],6,-4,0,-35*,-1,4
O=C(NC[C@H]1[C@@H](c2ccccc2)[C@@H](CO)N1CC1CCCC1)c1cccnc1,.,1,.,-1,-1,0
CC1(Cc2ccc(C(F)(F)F)nc2)C(=O)Nc2cc(-c3ccccc3Cl)ccc21 (configuration not stated),-7,-18,43*,-1,-1,-2
CCOc1ccc(NC(=S)N2CCC(C(=O)c3ccc(OC)cc3)CC2)cc1,-7,4,-1,-14*,-6,3
Cc1cccc(N2CCN(Cc3cc(=O)n4ccsc4n3)CC2)c1C,-3,11,.,.,-3,-2
COC(=O)c1ccc2c(=O)n(Cc3ccco3)c(SCC(=O)Nc3cc(C)on3)nc2c1,53*,.,0,3,.,.
CCCNC(=O)C[C@H]1C[C@@H]2c3cc(N(C)C)ccc3O[C@@H]2[C@@H](CO)O1,.,-7,-1,5,-4,-1
COc1ccc2c3c([nH]c2c1)[C@H](CO)N(C)CC31CN(C(=O)c2ccccn2)C1,.,0,.,1,.,.
O=C(COC(=O)Cc1ccc(Cl)cc1)NCCc1ccccc1,6,8,0,-24*,1,-1
O=C(COc1ccccc1)N1c2ccccc2Sc2ccccc21,3,-3,0,-34*,-3,2
CC(C(=O)Nc1ccc(O)cc1)c1cccc(C(=O)c2ccccc2)c1 (configuration not stated),5,-13,-1,-37*,.,.
Cc1ccc(C(=O)O)cc1NC(=S)NC(=O)c1ccc([N+](=O)[O-])c(C)c1,-1,.,43*,4,.,.
COCC(=O)Nc1ccc2c(c1)C(=O)N(C)[C@@H]1CC[C@H](CC(=O)NCc3ccccc3Cl)O[C@@H]1CO2,.,5,0,1,4,1
CN(C)S(=O)(=O)c1ccc(C(=O)NCC(=O)N/N=C/c2ccccc2)cc1,-1,-4,44*,10,-11,13
CO[C@H]1CN(C)C(=O)c2ccc(NC(=O)C3CC3)cc2OC[C@H](C)N(Cc2cncnc2)C[C@@H]1C,.,11,.,-1,.,.
O=C(c1csc(Nc2cccc3ccccc23)n1)N1CCCC1,-7,0,0,-32*,4,-5
CCOC(=O)Nc1cccnc1Sc1ccc(Cl)cc1,0,.,0,5,0,-1
O=C(Cc1ccccn1)NCC[C@H]1CC[C@@H](NC(=O)Nc2ccccc2)[C@H](CO)O1,.,-1,0,5,-3,-4
Cc1ccc(SCc2c(C(=O)N/N=C/c3ccccc3)nnn2-c2nonc2N)cc1,-7,-3,0,-16*,.,.
SMILES,Vif imaging,PGC1a acetyl inh,FGF22 binding,Ecoli rRNA inh,PglD inh,Cneo AK release
COc1ccc(-c2ccc3n(c2=O)C[C@@H]2[C@@H](CO)[C@H](C(=O)N(C)C)[C@H]3N2C(=O)c2cnccn2)cc1,.,.,.,1,.,.
Cc1oc(C(=O)O)cc1COc1ccc2c(C)cc(=O)oc2c1,-4,-1,.,.,.,.
O=C(Cc1cccc2ccccc12)Nc1ccccc1,-12,.,0,4,.,.
COc1cccc(S(=O)(=O)Nc2ccc3c(c2)[C@@H]2C[C@@H](CC(=O)NCc4cccc(F)c4)O[C@H](CO)[C@@H]2O3)c1,.,1,-1,1,-5,106*
CS(=O)(=O)c1cccc(C(=O)Nc2cccc(-c3nc4ccccc4[nH]3)c2)c1,-1,-3,0,-19*,-1,-4
C[C@@H]1CCCCO[C@@H](CN(C)S(=O)(=O)c2ccccc2)[C@H](C)CN([C@@H](C)CO)C(=O)c2cc(NC(=O)Nc3ccccc3)ccc2O1,.,-4,2.0*,-3,1,-2
O=C(C[C@@H]1C[C@H]2c3cc(NC(=O)c4cccnc4)ccc3O[C@H]2[C@H](CO)O1)NCc1ccccn1,.,7,-1,5,3,11
COc1ccc2cc(CN(CC3CCCO3)C(=S)Nc3ccccc3)c(=O)[nH]c2c1 (configuration not stated),-5,.,0,-11,.,.
COc1ccc(NC(=O)C2=C(C)NC(=O)NC2c2cccs2)c(OC)c1 (configuration not stated),1,4,44*,10,-7,-1
O=C(Cc1cccc2ccccc12)Nc1ccc2c(c1)C(=O)NC2=O,-9,16,44*,-3,.,.
O=C(CNC(=O)c1cccs1)OCc1ccc(Br)cc1,-1,2,0,-26*,0,-2
NS(=O)(=O)c1ccc(NC(=O)CSc2nnc(NC3CC3)s2)cc1,-1,.,0,6,-1,1
CC1=NN(c2ccccc2)C(=O)/C1=C\c1cn(CCC#N)nc1-c1ccc(Cl)cc1,19,-5,44*,8,.,.
O=C(N/N=C/C=C\c1ccco1)c1cccs1,10,0,44*,11,.,.
CC(C)Nc1nnc(SCC(=O)Nc2ccc3c(c2)C(=O)c2ccccc2C3=O)s1,-7,-15,.,.,3,1
S=c1[nH]nc(-c2cc(-c3ccccn3)nc3ccccc23)o1,-7,0,0,-15,.,.

# High-throughput results: PubChem BioAssay, Broad Institute
